Results as given in ChEMBL document CHEMBL5058577, “EUbOPEN Chemogenomics Library 2 (Multiplex)” (2022).

Tested on: HEK-293T
Experiment: Multiplex assay against HEK293T
Format: toxicity, cell-based
Conditions: human
Outline: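 Values for tubulin, mitochondrial-mass and membrane-permeability phenotypes are per cents of cells with healthy nuclei. These cells were identified by CellPathfinder machine-learning gating of live cells that had been stained at seeding with Hoechst33342, BioTracker Green Microtubule Cytoskeleton Dye, MitoTracker Red and Annexin V Alexa Fluor 680 and imaged on a CQ1 microscope at 37°C and 5% CO2 after compound addition. The gating first set Hoechst high-intensity objects apart from normal cells, then split normal cells into healthy, pyknosed or fragmented nuclei, and pyknosed cells into mitotic or apoptotic.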

[1] = 12 h, 1 µM, compound concentration 1 uM, replicate 1
[2] = 12 h, 1 µM, compound concentration 1 uM, replicate 2
[3] = 12 h, 10 µM, compound concentration 10 uM, replicate 1
[4] = 12 h, 10 µM, compound concentration 10 uM, replicate 2
[5] = 24 h, 1 µM, compound concentration 1 uM, replicate 1
[6] = 24 h, 1 µM, compound concentration 1 uM, replicate 2
[7] = 24 h, 10 µM, compound concentration 10 uM, replicate 1
[8] = 24 h, 10 µM, compound concentration 10 uM, replicate 2
[9] = 48 h, 1 µM, compound concentration 1 uM, replicate 1
[10] = 48 h, 1 µM, compound concentration 1 uM, replicate 2
[11] = 48 h, 10 µM, compound concentration 10 uM, replicate 1
[12] = 48 h, 10 µM, compound concentration 10 uM, replicate 2

## Cc1sc2c(c1C)C(c1ccc(Cl)cc1)=N[C@@H](CC(=O)NCCCCCCCCNC(=O)COc1cccc3c1C(=O)N(C1CCC(=O)NC1=O)C3=O)c1nnc(C)n1-2 (stereo not given in full)
[1]
  Population Apoptotic (%): 66%
  Population Fragmented Nuclei (%): 5%
  Population Healthy Nuclei (%): 55%
  Population Hoechst High Intensity Objects (%): 9%
  Population Membrane Permeable-Phenotype (%): 0%
  Population Mitochondria Different-Phenotype (%): 73%
  Population Mitotic Cells (%): 33%
  Population Normal (%): 90%
  Population Pyknosed Nuclei (%): 39%
  Population Tubulin-Different-Phenotype (%): 49%
  Total Cell Count: 175
[2]
  Population Apoptotic (%): 62%
  Population Fragmented Nuclei (%): 6%
  Population Healthy Nuclei (%): 69%
  Population Hoechst High Intensity Objects (%): 30%
  Population Mitochondria Different-Phenotype (%): 91%
  Population Mitotic Cells (%): 37%
  Population Normal (%): 69%
  Population Pyknosed Nuclei (%): 24%
  Population Tubulin-Different-Phenotype (%): 59%
  Total Cell Count: 205
[3]
  Population Apoptotic (%): 60%
  Population Fragmented Nuclei (%): 9%
  Population Healthy Nuclei (%): 67%
  Population Hoechst High Intensity Objects (%): 14%
  Population Membrane Permeable-Phenotype (%): 0%
  Population Mitochondria Different-Phenotype (%): 75%
  Population Mitotic Cells (%): 39%
  Population Normal (%): 85%
  Population Pyknosed Nuclei (%): 23%
  Population Tubulin-Different-Phenotype (%): 23%
  Total Cell Count: 363
[4]
  Population Apoptotic (%): 53%
  Population Fragmented Nuclei (%): 8%
  Population Healthy Nuclei (%): 66%
  Population Hoechst High Intensity Objects (%): 37%
  Population Mitochondria Different-Phenotype (%): 87%
  Population Mitotic Cells (%): 46%
  Population Normal (%): 62%
  Population Pyknosed Nuclei (%): 24%
  Population Tubulin-Different-Phenotype (%): 39%
  Total Cell Count: 315
[5]
  Population Apoptotic (%): 51%
  Population Fragmented Nuclei (%): 7%
  Population Healthy Nuclei (%): 61%
  Population Hoechst High Intensity Objects (%): 6%
  Population Membrane Permeable-Phenotype (%): 0%
  Population Mitochondria Different-Phenotype (%): 58%
  Population Mitotic Cells (%): 48%
  Population Normal (%): 93%
  Population Pyknosed Nuclei (%): 31%
  Population Tubulin-Different-Phenotype (%): 22%
  Total Cell Count: 261
[6]
  Population Apoptotic (%): 67%
  Population Fragmented Nuclei (%): 6%
  Population Healthy Nuclei (%): 70%
  Population Hoechst High Intensity Objects (%): 30%
  Population Mitochondria Different-Phenotype (%): 83%
  Population Mitotic Cells (%): 32%
  Population Normal (%): 69%
  Population Pyknosed Nuclei (%): 23%
  Population Tubulin-Different-Phenotype (%): 31%
  Total Cell Count: 231
[7]
  Population Apoptotic (%): 52%
  Population Fragmented Nuclei (%): 11%
  Population Healthy Nuclei (%): 64%
  Population Hoechst High Intensity Objects (%): 12%
  Population Membrane Permeable-Phenotype (%): 0%
  Population Mitochondria Different-Phenotype (%): 64%
  Population Mitotic Cells (%): 47%
  Population Normal (%): 87%
  Population Pyknosed Nuclei (%): 24%
  Population Tubulin-Different-Phenotype (%): 19%
  Total Cell Count: 397
[8]
  Population Apoptotic (%): 57%
  Population Fragmented Nuclei (%): 9%
  Population Healthy Nuclei (%): 60%
  Population Hoechst High Intensity Objects (%): 39%
  Population Mitochondria Different-Phenotype (%): 86%
  Population Mitotic Cells (%): 42%
  Population Normal (%): 60%
  Population Pyknosed Nuclei (%): 30%
  Total Cell Count: 346
[9]
  Population Apoptotic (%): 55%
  Population Fragmented Nuclei (%): 7%
  Population Healthy Nuclei (%): 58%
  Population Hoechst High Intensity Objects (%): 2%
  Population Membrane Permeable-Phenotype (%): 0%
  Population Mitochondria Different-Phenotype (%): 56%
  Population Mitotic Cells (%): 44%
  Population Normal (%): 97%
  Population Pyknosed Nuclei (%): 33%
  Population Tubulin-Different-Phenotype (%): 30%
  Total Cell Count: 284
[10]
  Population Apoptotic (%): 67%
  Population Fragmented Nuclei (%): 9%
  Population Healthy Nuclei (%): 65%
  Population Hoechst High Intensity Objects (%): 15%
  Population Mitochondria Different-Phenotype (%): 78%
  Population Mitotic Cells (%): 32%
  Population Normal (%): 84%
  Population Pyknosed Nuclei (%): 25%
  Population Tubulin-Different-Phenotype (%): 42%
  Total Cell Count: 289
[11]
  Population Apoptotic (%): 48%
  Population Fragmented Nuclei (%): 9%
  Population Healthy Nuclei (%): 55%
  Population Hoechst High Intensity Objects (%): 14%
  Population Membrane Permeable-Phenotype (%): 0%
  Population Mitochondria Different-Phenotype (%): 51%
  Population Mitotic Cells (%): 51%
  Population Normal (%): 85%
  Population Pyknosed Nuclei (%): 35%
  Population Tubulin-Different-Phenotype (%): 17%
  Total Cell Count: 403
[12]
  Population Apoptotic (%): 65%
  Population Fragmented Nuclei (%): 15%
  Population Healthy Nuclei (%): 52%
  Population Hoechst High Intensity Objects (%): 31%
  Population Mitochondria Different-Phenotype (%): 76%
  Population Mitotic Cells (%): 34%
  Population Normal (%): 69%
  Population Pyknosed Nuclei (%): 31%
  Population Tubulin-Different-Phenotype (%): 31%
  Total Cell Count: 300
